ChEMBL document CHEMBL4130395, “Meroterpenoids with Protein Tyrosine Phosphatase 1B Inhibitory Activity from a Hyrtios sp. Marine Sponge” (J Nat Prod, 2017)
Activity calls are given as the source filed them. The calls are words filed in the database; no cut-off is given here.

What follows are molecules tested against T1, Tyrosine-protein phosphatase non-receptor type 1 (Homo sapiens, UniProt P18031) (assay: Inhibition of PTP1B (unknown origin) using p-nitrophenyl phosphate as substrate measured after 30 mins). Conditions: not given.
T1 sequence (P18031 whole entry): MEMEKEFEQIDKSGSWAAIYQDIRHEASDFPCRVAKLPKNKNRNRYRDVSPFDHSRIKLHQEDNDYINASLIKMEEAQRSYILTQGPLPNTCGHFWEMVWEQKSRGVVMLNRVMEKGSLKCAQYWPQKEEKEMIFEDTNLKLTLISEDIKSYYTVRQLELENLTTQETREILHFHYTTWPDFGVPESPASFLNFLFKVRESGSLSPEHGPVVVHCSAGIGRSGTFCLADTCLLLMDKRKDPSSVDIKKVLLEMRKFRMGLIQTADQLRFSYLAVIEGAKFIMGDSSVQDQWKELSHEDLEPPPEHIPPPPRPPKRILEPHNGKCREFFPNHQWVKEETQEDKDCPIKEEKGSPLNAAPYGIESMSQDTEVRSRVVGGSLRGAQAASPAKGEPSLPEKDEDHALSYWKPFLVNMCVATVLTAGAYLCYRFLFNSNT
Molecule `C=C1CCC[C@H]2[C@](C)(Cc3c(O)c(O)cc4nc(C)oc34)[C@@H](C)CC[C@]12C` has an IC50 of 4.8 µM.

What follows are molecules tested against T2, Tyrosine-protein phosphatase non-receptor type 1 (Homo sapiens) (UniProt P18031) (assay: Inhibition of PTP1B (unknown origin) at 30 uM using p-nitrophenyl phosphate as substrate measured after 30 mins). Conditions: not given.
T2 sequence (whole entry): T1 sequence (P18031 whole entry)
How it was run: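 30 nM PTP1B with 2 mM pNPP in 50 mM MOPS buffer, pH 6.5, with or without compound, 37 °C for 30 min. Stopped with 1 M NaOH; released pNP read at 405 nm absorbance. Oleanolic acid as positive control; IC50 from sigmoidal variable-slope dose-response fit.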
For `C=C1CCC[C@@]23OC4=C(C[C@]2(C)[C@@H](C)CC[C@]13C)C(=O)C(OC)=CC4=O`, the inhibition was “inactive”.
With `C=C1CCC[C@H]2[C@](C)(Cc3c(O)c(O)cc4ncoc34)[C@@H](C)CC[C@]12C` [NAKIJINOL B] the inhibition was “inactive”.
For `C=C1CCC[C@H]2[C@]3(C)Cc4oc(=O)cc(OC)c4[C@]3(C)CC[C@]12C`, the inhibition was “inactive”.

The molecules below were run on RPMI-8226 (assay: Cytotoxicity against human RPMI8226 cells at 30 uM after 48 hrs by MTS assay). Conditions: rpmi-8226, 48 h.
Format: cell-based
How it was run: (§1)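 Cells seeded in 96-well plates and grown 24 h, then treated 48 h with compound dissolved in DMSO at a 30 μM working concentration. MTS (20 μL) added and incubated 2 h at 37 °C for viability read-out; method described as MTT assay.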
In the case of `C=C1CCC[C@@]23OC4=C(C[C@]2(C)[C@@H](C)CC[C@]13C)C(=O)C(OC)=CC4=O`, the Activity is reported as “Non-Toxic”.
For `C=C1CCC[C@H]2[C@](C)(Cc3c(O)c(O)cc4nc(C)oc34)[C@@H](C)CC[C@]12C`, the Activity was “Non-Toxic”.
In the case of `C=C1CCC[C@H]2[C@](C)(Cc3c(O)c(O)cc4ncoc34)[C@@H](C)CC[C@]12C` [NAKIJINOL B], the Activity is reported as “Non-Toxic”.
`C=C1CCC[C@H]2[C@]3(C)Cc4oc(=O)cc(OC)c4[C@]3(C)CC[C@]12C` was tested, and the Activity was “Non-Toxic”.

These molecules were tested on HeLa (assay: Cytotoxicity against human HeLa cells at 30 uM after 48 hrs by MTS assay). Conditions: not given.
Format: cell-based
How it was run: as §1
With `C=C1CCC[C@@]23OC4=C(C[C@]2(C)[C@@H](C)CC[C@]13C)C(=O)C(OC)=CC4=O` the Activity was “Non-Toxic”.
With `C=C1CCC[C@H]2[C@](C)(Cc3c(O)c(O)cc4nc(C)oc34)[C@@H](C)CC[C@]12C` the Activity was “Non-Toxic”.
With `C=C1CCC[C@H]2[C@](C)(Cc3c(O)c(O)cc4ncoc34)[C@@H](C)CC[C@]12C` [NAKIJINOL B] the Activity was “Non-Toxic”.
For `C=C1CCC[C@H]2[C@]3(C)Cc4oc(=O)cc(OC)c4[C@]3(C)CC[C@]12C`, the Activity was “Non-Toxic”.

These molecules were tested on HepG2 (assay: Cytotoxicity against human HepG2 cells at 30 uM after 48 hrs by MTS assay). Conditions: hepg2, 48 h.
Format: cell-based
How it was run: as §1
For `C=C1CCC[C@@]23OC4=C(C[C@]2(C)[C@@H](C)CC[C@]13C)C(=O)C(OC)=CC4=O`, the Activity was “Non-Toxic”.
`C=C1CCC[C@H]2[C@](C)(Cc3c(O)c(O)cc4nc(C)oc34)[C@@H](C)CC[C@]12C` was tested, and the Activity was “Non-Toxic”.
`C=C1CCC[C@H]2[C@](C)(Cc3c(O)c(O)cc4ncoc34)[C@@H](C)CC[C@]12C` [NAKIJINOL B] was tested, and the Activity was “Non-Toxic”.
With `C=C1CCC[C@H]2[C@]3(C)Cc4oc(=O)cc(OC)c4[C@]3(C)CC[C@]12C` the Activity was “Non-Toxic”.

The molecules below were run on HL-60 (assay: Cytotoxicity against human HL60 cells at 30 uM after 48 hrs by MTS assay). Conditions: hl-60, 48 h.
Format: cell-based
How it was run: as §1
For `C=C1CCC[C@@]23OC4=C(C[C@]2(C)[C@@H](C)CC[C@]13C)C(=O)C(OC)=CC4=O`, the Activity was “Non-Toxic”.
In the case of `C=C1CCC[C@H]2[C@](C)(Cc3c(O)c(O)cc4nc(C)oc34)[C@@H](C)CC[C@]12C`, the Activity is reported as “Non-Toxic”.
With `C=C1CCC[C@H]2[C@](C)(Cc3c(O)c(O)cc4ncoc34)[C@@H](C)CC[C@]12C` [NAKIJINOL B] the Activity was “Non-Toxic”.
In the case of `C=C1CCC[C@H]2[C@]3(C)Cc4oc(=O)cc(OC)c4[C@]3(C)CC[C@]12C`, the Activity is reported as “Non-Toxic”.
